Here are results for 22 compounds from ChEMBL document CHEMBL4138310 (J Med Chem, 2018).

pEC50: −log10 of the molar value. Some results are limits rather than exact numbers.

For data set [1], the target named is Protease (Human immunodeficiency virus 1) (UniProt Q9YQ12). In words: Inhibition of recombinant HIV1 protease at 1 nM using H-Lys-Ala-Arg-Val-Tyr-Phe(p-NO2)-Glu-Ala-Nle-NH2 as substrate preincubated for 5 mins followed by substrate addition measured after 3 hrs by fluorescence-based assay. An outline of the steps: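 Recombinant HIV-1 protease (40 ng/mL stock in pH 5.0 acetate/EDTA/NaCl/2-mercaptoethanol/NP-40/glycerol) mixed with inhibitor (10 nM solution in DMSO) in 200 mM MES-NaOH pH 5.5 with 2 mM DTT, 2 mM EDTA and 1 M NaCl. Preincubated 5 min at 37 °C, then 1.0 mM substrate solution added and incubated 3 h at 37 °C. Stopped with 1 N HCl. The Lys-Ala-Arg-Val-Tyr-OH product was quantified by RP-HPLC with fluorescence (Ex 275, Em 305 nm). Single determination.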

For data set [2], the system named is Human immunodeficiency virus 1. In words: Antiviral activity against wild-type HIV1 pNL4-3 infected in human MT4 cells assessed as inhibition of virus-induced cytopathic effect after 5 days in absence of human serum by MTT assay. It is filed as functional, organism-based. The following applies: Human immunodeficiency virus 1, pNL4-3, MT4, 120 h. A digest of the protocol:
(§1)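 MT-4 cells inoculated with HIV-1 pNL4-3, then given an equal volume of compound at several concentrations in 1% DMSO solution with 10% FBS. Incubated 5 days at 37 °C in CO2, in triplicate. MTT read by optical density, percent reduction of cytopathic effect calculated, and EC50 fitted to the median-effect equation. Values averaged over n = 3; the 50% human serum condition was run alongside.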
(In general: Damage to the host cells serves as the signal in cytopathic effect assays.)

For data set [3], the system named is Human immunodeficiency virus 1. In words: Antiviral activity against wild-type HIV1 pNL4-3 infected in human MT4 cells assessed as inhibition of virus-induced cytopathic effect after 5 days in presence of 50 % of human serum by MTT assay. The following applies: Human immunodeficiency virus 1, pNL4-3, MT4, 120 h. It is filed as functional, organism-based. A digest of the protocol: as §1

The test system of data set [4] is Human immunodeficiency virus 1. In words: Ratio of EC50 for wild-type HIV1 pNL4-3 infected in human MT4 in presence of 50% of human serum to EC50 for wild-type HIV-1 pNL4-3 infected in human MT4 in absence of human serum. The class given is functional. An outline of the steps:
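Serum binding effect calculated as the pNL4-3 EC50 in 50% human serum divided by the EC50 in 0% serum, using MT-4 cytopathic-effect MTT assays run for 5 days at 37 °C.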

The nature of data set [5]: Ratio of EC50 for inhibition of protease L10F/V32I/M46I/I47V/Q58E/I84V mutant in HIV1 A17 infected in human MT4 cells to EC50 for wild-type HIV-1 pNL4-3 infected in human MT4 cells. It is filed as functional, Human immunodeficiency virus 1. A digest of the protocol:
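Ratio of EC50 values from MT-4 cytopathic-effect MTT assays (5 days, 37 °C, triplicate, median-effect fit). Numerator is LPV-resistant strain A1711, denominator is wild-type HIV-1 pNL4-3.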

Data set [6] in a line: Cytotoxicity against human MT4 cells after 5 days by MTT assay. The class given is cell-based. The following applies: read-out: TD50. A digest of the protocol:
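Uninfected MT-4 cells given compound at several concentrations in 1% DMSO solution with 10% FBS. Incubated 5 days at 37 °C in CO2, in triplicate. Viability read by MTT optical density, with TD50 taken as the cytotoxic measure.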
A general note: Tetrazolium dyes change colour on reduction, which living cells bring about.

Data set [7] relates to Human immunodeficiency virus 1. In words: Antiviral activity against wild-type HIV1 3B infected in human MT4 cells assessed as inhibition of virus-induced cytopathic effect after 5 days by MTT assay. It is filed as functional, organism-based. The note with it: Human immunodeficiency virus 1, 3B, MT4, 120 h.
The nature of data set [8]: Ratio of EC50 for inhibition of HIV1 A17 protease L10F/V32I/M46I/I47V/Q58E/I84V mutant infected in human MT4 cells to EC50 for wild-type HIV-1 3B infected in human MT4 cells. It is filed as functional, Human immunodeficiency virus 1.
Data set [9] deals with Human immunodeficiency virus 1. In words: Antiviral activity against wild-type HIV1 pNL4-3 infected in CMVdeltaR8.91 transfected 293T cells after 48 hrs by lentiviral vector-based luciferase reporter gene assay. The class given is functional, organism-based. The note with it: Human immunodeficiency virus 1, pNL4-3, HEK-293T. An outline of the steps:
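pNL4-3-based luciferase reporter lentiviral vector made by transfecting 293T cells with pCMV-ΔR8.91 (wild-type or V32I/L33F/I54M/V82I or V32I/L33F/I54M/I84V protease) plus luciferase transfer and envelope plasmids, with or without inhibitor. After 48 h, fresh 293T cells infected with vector. IC50 for suppression of luciferase transduction taken from dose-response curve.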
On the technique in general: In a reporter assay the amount or activity of a reporter protein is the signal.

Consider `CN(C)c1cccc(OCC(=O)N[C@H](C(=O)N[C@@H](Cc2ccccc2)[C@H](O)C(=O)N2CSC(C)(C)[C@H]2C(=O)NC2CCCC2)[C@H]2CCOC2)c1`, for which the inhibition (in general, how much of the control response was suppressed) in [1] was 93%. Also, the pEC50 (as a rule, −log10 of the EC50, conventionally taken in molar units) in [2] was 8.00; in data set [3], 6.99. Also, in data set [4], the “Ratio EC50” value is 10.

As for `COc1cccc2cc(C(=O)N[C@@H](CC(N)=O)C(=O)N[C@@H](Cc3ccccc3)[C@H](O)C(=O)N3CSC(C)(C)[C@H]3C(=O)NCc3c(C)cccc3C)oc12`, the inhibition in data set [1] was determined as 96%. Also, the pEC50 in [2] was 7.22. The “Ratio EC50” value in data set [5] amounted to 1.4.

Take `Cc1cccc(C)c1OCC(=O)N[C@@H](Cc1ccccc1)[C@@H](O)C[C@H](Cc1ccccc1)NC(=O)[C@H](C(C)C)N1CCCNC1=O` [LOPINAVIR]: the CC50 at 120 h in [6] was > 10000 nM.

For the compound `Cc1cccc(C)c1CNC(=O)[C@H]1N(C(=O)[C@@H](O)[C@H](Cc2ccccc2)NC(=O)[C@@H](NC(=O)c2cc(=O)c3ccccc3o2)[C@H]2CCOC2)CSC1(C)C`, the inhibition in [1] was 98%. Further, the pEC50 in data set [2] was 8.30; in data set [3], 6.94. The “Ratio EC50” value in data set [4] was determined as 23.

For the compound `Cc1ccccc1CNC(=O)[C@H]1N(C(=O)[C@@H](O)[C@H](Cc2ccccc2)NC(=O)[C@@H](NC(=O)c2cnc3ccccc3n2)[C@H]2CCOC2)CSC1(C)C`, the inhibition in [1] was determined as 97%. Besides, the pEC50 in data set [2] was 8.40; in [3], 7.08. For the same compound, the “Ratio EC50” value in data set [4] is reported as 21; in data set [5] it was 24. For the same compound, the CC50 at 120 h in [6] was 10000 nM.

For the compound `Cc1cccc(C)c1CNC(=O)[C@H]1N(C(=O)[C@@H](O)[C@H](Cc2ccccc2)NC(=O)[C@H](CC(N)=O)NC(=O)c2cc3ccccc3o2)CSC1(C)C`, the inhibition in data set [1] was found to be 97%. In data set [7], the pEC50 was 7.42. Moreover, in data set [8], the “Ratio EC50” value was 1.6.

Turning to `Cc1cccc(C)c1CNC(=O)[C@H]1N(C(=O)[C@@H](O)[C@H](Cc2ccccc2)NC(=O)[C@@H](NC(=O)c2cc3ccccc3o2)[C@H]2CCOC2)CSC1(C)C`, in [1], the inhibition worked out at 97%. Moreover, the pEC50 is 7.92 in data set [2] and 7.05 in data set [3]. The “Ratio EC50” value in [4] turned out to be 7.5; in data set [5], 57. Also, in data set [6], the CC50 at 120 h was found to be 38000 nM.

On to `Cc1ccccc1CNC(=O)[C@H]1N(C(=O)[C@@H](O)[C@H](Cc2ccccc2)NC(=O)[C@@H](NC(=O)c2ccc3ccccc3n2)[C@@H]2CCOC2)CSC1(C)C`, for which the inhibition in data set [1] came to 69%. Besides, the pEC50 in data set [2] is 7.59; in data set [3] it was 6.22. For the same compound, the “Ratio EC50” value in [4] is 23.

For the compound `COc1cccc2cc(C(=O)N[C@H](C(=O)N[C@@H](Cc3ccccc3)[C@H](O)C(=O)N3CSC(C)(C)[C@H]3C(=O)NCc3c(C)cccc3C)C(C)C)oc12`, the inhibition in data set [1] came out at 95%. The pEC50 in [7] was > 8.52. Besides, the “Ratio EC50” value in [8] is on record as >103.

Turning to `CN(C)c1cccc(OCC(=O)N[C@H](C(=O)N[C@@H](Cc2ccccc2)[C@H](O)C(=O)N2CSC(C)(C)[C@H]2C(=O)N[C@H]2c3ccccc3C[C@H]2O)[C@H]2CCOC2)c1`, the inhibition in data set [1] turned out to be 95%. Moreover, the pEC50 in data set [2] is 8.40; in [3], 7.10. Moreover, the “Ratio EC50” value in [4] is listed as 20.

In the case of `Cc1ccccc1CNC(=O)[C@H]1N(C(=O)[C@@H](O)[C@H](Cc2ccccc2)NC(=O)[C@@H](NC(=O)c2cnc3ccccc3n2)[C@@H]2CCOC2)CSC1(C)C`, in data set [1], the inhibition came out at 86%. Also, the pEC50 in data set [2] is 7.92; in [3], 6.88. The “Ratio EC50” value in data set [4] is 11.

On to `Cc1cccc(C)c1CNC(=O)[C@H]1N(C(=O)[C@@H](O)[C@H](Cc2ccccc2)NC(=O)[C@@H](NC(=O)c2cc3ccccc3o2)C(C)C)CSC1(C)C`, for which the inhibition in [1] worked out at 93%. In addition, the pEC50 in data set [7] is 7.74. In addition, the “Ratio EC50” value in data set [8] worked out at 61.

`C=CCNC(=O)[C@H]1N(C(=O)[C@@H](O)[C@H](Cc2ccccc2)NC(=O)[C@@H](NC(=O)COc2cccc(N(C)C)c2)[C@H]2CCOC2)CSC1(C)C`: in data set [1], the inhibition came to 95%. Moreover, the pEC50 in [2] is 8.10; in [3] it was 6.72. For the same compound, the “Ratio EC50” value in data set [4] is 24.

As to `CN(C)c1cccc(OCC(=O)N[C@H](C(=O)N[C@@H](Cc2ccccc2)[C@H](O)C(=O)N2CSC(C)(C)[C@H]2C(=O)NC/C=C\CO)[C@H]2CCOC2)c1`, the inhibition in data set [1] came out at 94%. Also, the results for the pEC50 in [2] and in [3] were 6.25 and 5.69, respectively. In addition, the “Ratio EC50” value in data set [4] turned out to be 3.6.

The compound `CC(C)CN(C[C@@H](O)[C@H](Cc1ccccc1)NC(=O)O[C@H]1CO[C@H]2OCC[C@H]21)S(=O)(=O)c1ccc(N)cc1` showed a pEC50 in data set [9] of 9.09.

`C=C(C)CNC(=O)[C@H]1N(C(=O)[C@@H](O)[C@H](Cc2ccccc2)NC(=O)[C@@H](NC(=O)COc2cccc(N(C)C)c2)[C@H]2CCOC2)CSC1(C)C`: in data set [1], the inhibition came to 97%. Besides, the pEC50 in data set [2] is 8.15; in [3] it was 7.31. Moreover, in data set [4], the “Ratio EC50” value is 7.

Regarding `Cc1cccc(C)c1CNC(=O)[C@H]1N(C(=O)[C@@H](O)[C@H](Cc2ccccc2)NC(=O)[C@@H](NC(=O)COc2cccc(N(C)C)c2)[C@H]2CCOC2)CSC1(C)C`, the inhibition in data set [1] was found to be 97%. In addition, the pEC50 in data set [2] is > 8.52; in data set [3], 7.82. The “Ratio EC50” value is on record as >5 in data set [4] and >55 in data set [5]. For the same compound, the CC50 at 120 h in data set [6] was found to be 60000 nM.

Turning to `Cc1cccc(C)c1CNC(=O)[C@H]1N(C(=O)[C@@H](O)[C@H](Cc2ccccc2)NC(=O)[C@@H](NC(=O)COc2cccc3cnccc23)[C@H]2CCOC2)CSC1(C)C`, the inhibition in data set [1] is 98%. Besides, the figures for the pEC50 in [2] and in [3] were 7.22 and 6.84, respectively. For the same compound, the “Ratio EC50” value in data set [4] amounted to 2.4.

For `CN(C)c1cccc(OCC(=O)N[C@H](C(=O)N[C@@H](Cc2ccccc2)[C@H](O)C(=O)N2CSC(C)(C)[C@H]2C(=O)N[C@H]2CCc3ccccc32)[C@H]2CCOC2)c1`, the inhibition in data set [1] was 97%. Also, the pEC50 in data set [2] is 8.30; in data set [3], 7.52. The “Ratio EC50” value in [4] came out at 6.

For the compound `Cc1ccccc1CNC(=O)[C@H]1N(C(=O)[C@@H](O)[C@H](Cc2ccccc2)NC(=O)[C@@H](NC(=O)COc2cccc3cnccc23)[C@H]2CCOC2)CSC1(C)C`, the inhibition in data set [1] is 97%. Moreover, the pEC50 in [2] was 7.68; in [3], 5.36. In addition, the “Ratio EC50” value in data set [4] turned out to be 207.

As for `Cc1cccc(C)c1CNC(=O)[C@H]1N(C(=O)[C@@H](O)[C@H](Cc2ccccc2)NC(=O)[C@@H](NC(=O)COc2cccc(Nc3ccccc3)c2)[C@H]2CCOC2)CSC1(C)C`, in [1], the inhibition was 93%. In addition, the pEC50 was 8.30 in data set [2] and 6.99 in data set [3]. For the same compound, the figures for the “Ratio EC50” value in [4] and in [5] were 21 and 45, respectively. Besides, the CC50 at 120 h in data set [6] came out at 39000 nM.

Regarding `Cc1ccccc1CNC(=O)[C@H]1N(C(=O)[C@@H](O)[C@H](Cc2ccccc2)NC(=O)[C@@H](NC(=O)c2ccc3ccccc3n2)[C@H]2CCOC2)CSC1(C)C`, in data set [1], the inhibition stood at 96%. Besides, the figures for the pEC50 in data set [2] and in data set [3] were > 8.52 and 6.39, respectively. Also, in data set [4], the “Ratio EC50” value is >137.
